Measurements from ChEMBL document CHEMBL5370635, “Structure-Based Design and Synthesis of Potent and Selective KRAS G12D Inhibitors” (ACS Med Chem Lett, 2023).

Columns and labels:
[1] = test system: GTPase KRas (Homo sapiens), P01116 [G12D]; assay: Thermal stabilization of GDP-bound KRAS G12D mutant (1 to 169 residues) (unknown origin) assessed as melting temperature incubated for 1 hrs by differential scanning fluorimetry assay
GTPase KRas [2] = target: T1, GTPase KRas (Homo sapiens, UniProt P01116); assay: (§1) Inhibition of wild-type GDP-bound biotinylated-KRAS (unknown origin) assessed as suppression of SOS1-mediated nucleotide exchange by measuring reduction in KRAS-RAF RBD complex formation preincubated for 60 mins followed by SOS1 addition and further incubated for 60 mins and subsequent addition of KRAS-RAF RBD mixture measured after 30 to 60 mins by FRET assay
GTPase KRas [3] = target: T2, GTPase KRas (Homo sapiens, UniProt P01116, G12D); assay: as §1, with “of” for “of wild-type”, “biotinylated-KRAS G12D mutant (1 to 169 residues)” for “biotinylated-KRAS”, “KRAS G12D mutant-RAF” for “KRAS-RAF”
GTPase KRas [4] = target: T2, GTPase KRas; assay: Inhibition of KRAS G12D mutant in human ASPC1 cells assessed as reduction in ERK phosphorylation measured after 4 hrs by HTRF assay; assay type: cell-based
GTPase KRas [5] = target: T1, GTPase KRas; assay: Thermal stabilization of wild-type GDP-bound KRAS (1 to 169 residues) (unknown origin) assessed as melting temperature incubated for 1 hrs by differential scanning fluorimetry assay
ASPC1 [6] = assay: Antiproliferative activity against human ASPC1 cells assessed as reduction in cell viability measured after 5 days by Cell-Titer Glo assay; assay type: functional, cell-based; conditions: ASPC1, 120 h
In short: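 AsPC-1 PDAC cells (KRAS G12D) grown in three-dimensional culture; viability read by Cell-Titer Glo luminescence.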

ASPC1 [7] = assay: Antitumor activity against human ASPC1 cells xenografted in mouse assessed as inhibition of tumor growth at 10 mg/kg bid for 28 days relative to control; assay type: functional; conditions: ASPC1, 672 h, time 28 day, read-out: TGI
In short: (§2)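 Mice bearing AsPC-1 (KRAS G12D pancreatic ductal adenocarcinoma) xenografts were given repeated twice-daily doses of 3, 10 or 20 mg/kg alongside a vehicle control group, with n = 8 per group. Tumor growth inhibition or regression was assessed against vehicle, with body weight also tracked. Group means were reported with SEM, and P values were calculated versus vehicle.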

HPAC = assay: Antiproliferative activity against human HPAC cells assessed as reduction in cell viability measured after 5 days by Cell-Titer Glo assay; assay type: functional, cell-based; conditions: 120 h
[8] = Selectivity ratio of IC50 for RAS initiative wild-type cells to IC50 for RAS initiative G12D cells; assay type: functional
[9] = Antiproliferative activity against human GP2d cells assessed as reduction in cell viability measured after 5 days by Cell-Titer Glo assay; assay type: functional, cell-based; conditions: 120 h
HPAF-II = assay: Antiproliferative activity against human HPAF-II cells assessed as reduction in cell viability measured after 5 days by Cell-Titer Glo assay; assay type: functional, cell-based; conditions: 120 h
[10] = Toxicity in human ASPC1 cell xenografted mouse at 3 to 20 mg/kg bid administered for 28 days; assay type: organism-based; conditions: in vivo, 672 h, dose 3-20 mg/kg, time 28 day
In short: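 Mice bearing AsPC-1 KRAS G12D PDAC xenografts dosed BID at 3, 10 or 20 mg/kg alongside a vehicle control group. Body weight change tracked over the treatment period together with tumour growth. Group means, n = 8, with SEM.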

AGS = assay: Antiproliferative activity against human AGS cells assessed as reduction in cell viability measured after 5 days by Cell-Titer Glo assay; assay type: functional, cell-based; conditions: 120 h
[11] = Antiproliferative activity against human SNU-1033 cells assessed as reduction in cell viability measured after 5 days by Cell-Titer Glo assay; assay type: functional, cell-based; conditions: SNU-1033, 120 h
ASPC1 [12] = assay: Antitumor activity against human ASPC1 cells xenografted in mouse assessed as inhibition of tumor growth at 3 mg/kg bid for 28 days relative to control; assay type: functional; conditions: ASPC1, 672 h, time 28 day, read-out: TGI; in short: as §2
SK-LU-1 = assay: Antiproliferative activity against human SK-LU-1 cells assessed as reduction in cell viability measured after 5 days by Cell-Titer Glo assay; assay type: functional, cell-based; conditions: SK-LU-1, 120 h
[13] = Antiproliferative activity against human Panc 04.03 cells assessed as reduction in cell viability measured after 5 days by Cell-Titer Glo assay; assay type: functional, cell-based; conditions: Panc 04.03, 120 h
[14] = Antiproliferative activity against RAS initiative wild-type cells assessed as reduction in cell viability after 5 days of treatment by Cell-Titer Glo assay; assay type: functional, cell-based; conditions: Homo sapiens, 120 h
ASPC1 [15] = assay: Antitumor activity against human ASPC1 cells xenografted in mouse assessed as inhibition of tumor growth at 20 mg/kg bid for 28 days relative to control; assay type: functional; parameters: scale not given: the % may be the effect or the level left; conditions: time 28 day; in short: as §2
[16] = Antiproliferative activity against RAS initiative G12D cells assessed as reduction in cell viability after 5 days of treatment by Cell-Titer Glo assay; assay type: functional, cell-based; conditions: Homo sapiens, 120 h
LS-513 = assay: Antiproliferative activity against human LS-513 cells assessed as reduction in cell viability measured after 5 days by Cell-Titer Glo assay; assay type: functional, cell-based; conditions: LS-513, 120 h
ASPC1 [17] = assay: Antitumor activity against human ASPC1 cells xenografted in mouse assessed as tumor regression at 20 mg/kg bid for 28 days relative to control; assay type: functional; conditions: time 28 day; in short: as §2
Homo sapiens = organism: Homo sapiens; assay: Selectivity ratio of IC50 for wild-type GDP-bound biotinylated-KRAS (unknown origin) to IC50 for GDP-bound biotinylated-KRAS G12D mutant (1 to 169 residues) (unknown origin)

Row | SMILES | ΔTm [1] [°C] | IC50 (GTPase KRas [2]) [nM] | IC50 (GTPase KRas [3]) [nM] | IC50 (GTPase KRas [4]) [nM] | ΔTm (GTPase KRas [5]) [°C] | also measured
1 | CN1CCC[C@H]1COc1nc(N2C[C@H]3CC[C@@H](C2)N3)c2cc(Cl)c(-c3ccc(F)c4sc(N)c(C#N)c34)c(F)c2n1 | 17.1 | 17 | 1.3 | 138 | 10.3 | –
2 | Nc1nc2c(-c3c(Cl)cc4c(N5C[C@H]6CC[C@@H](C5)N6)nc(OC[C@@]56CCCN5C[C@H](F)C6)nc4c3F)ccc(F)c2s1 | 14.7 | 39.6 | 3.8 | 149 | 7.2 | –
3 | C#Cc1c(F)ccc2cc(O)cc(-c3ncc4c(N5C[C@H]6CC[C@@H](C5)N6)nc(OC[C@@]56CCCN5C[C@H](F)C6)nc4c3F)c12 [MRTX-1133] | – | – | – | – | – | IC50 (ASPC1 [6]): 11 nM; inhibition in vivo at 10 mg/kg (ASPC1 [7]): 83%; IC50 (HPAC): 4.2 nM; Ratio IC50 [8]: >100; IC50 [9]: 0.4 nM; IC50 (HPAF-II): 14.9 nM; Activity [10]: Non-Toxic; IC50 (AGS): 3.2 nM; IC50 [11]: 4980 nM; inhibition in vivo at 3 mg/kg (ASPC1 [12]): 61%; IC50 (SK-LU-1): 2.7 nM; IC50 [13]: 27.6 nM; IC50 [14]: 6470 nM; Activity (ASPC1 [15]): 94%; IC50 [16]: 16.4 nM; IC50 (LS-513): 8.1 nM
4 | N#Cc1c(N)sc2c(F)ccc(-c3c(C(F)(F)F)cc4c(N5C[C@H]6CC[C@@H](C5)N6)nc(OC[C@@]56CCCN5C[C@H](F)C6)nc4c3F)c12 | 20.8 | 3.9 | 0.86 | 2.1 | 8.3 | IC50 (ASPC1 [6]): 3.5 nM; inhibition in vivo at 10 mg/kg (ASPC1 [7]): 77%; IC50 (HPAC): 1.8 nM; Ratio IC50 [8]: >100; IC50 [9]: 0.2 nM; IC50 (HPAF-II): 7.2 nM; Activity [10]: Non-Toxic; IC50 (AGS): 0.7 nM; IC50 [11]: 623 nM; inhibition in vivo at 3 mg/kg (ASPC1 [12]): 51%; IC50 (SK-LU-1): 0.5 nM; IC50 [13]: 10.6 nM; IC50 [14]: 978 nM; IC50 [16]: 5.8 nM; Activity (ASPC1 [17]): 54%; IC50 (LS-513): 2 nM
5 | N#Cc1c(N)sc2c(F)ccc(-c3c(Cl)cc4c(N5C[C@H]6CC[C@@H](C5)N6)ncnc4c3F)c12 | 7.4 | > 1000 | 5.32 | 1080 | 3.7 | Ratio IC50 (Homo sapiens): 188
6 | Cc1cc(N)nc(-c2c(Cl)cc3c(N4CCNC[C@@H]4C)nc(OC[C@@H]4CCCN4C)nc3c2F)c1C(F)(F)F | 2.6 | > 1000 | 76.9 | > 10000 | 1.4 | –
7 | N#Cc1c(N)sc2c(F)ccc(-c3c(Cl)cc4c(N5C[C@H]6CC[C@@H](C5)N6)nc(OC[C@@]56CCCN5C[C@H](F)C6)nc4c3F)c12 | 20.2 | 4.2 | 0.98 | 4.3 | 13.4 | IC50 (ASPC1 [6]): 15.1 nM; IC50 (HPAC): 3.4 nM; Ratio IC50 [8]: >100; IC50 [9]: 0.2 nM; IC50 (HPAF-II): 14.2 nM; IC50 (AGS): 1.2 nM; IC50 [11]: 1890 nM; IC50 (SK-LU-1): 1.4 nM; IC50 [13]: 58.6 nM; IC50 [14]: 3440 nM; IC50 [16]: 33.4 nM; IC50 (LS-513): 7.5 nM
8 | N#Cc1c(N)sc2c(F)ccc(-c3c(Cl)cc4c(N5C[C@H]6CC[C@@H](C5)N6)nc(OCC5(CN6CC[C@@H](F)C6)CC5)nc4c3F)c12 | 17.8 | 9.2 | 1 | 30 | 12 | –
9 | Nc1cc2cccc(F)c2c(-c2c(Cl)cc3c(N4C[C@H]5CC[C@@H](C4)N5)nc(OC[C@@]45CCCN4C[C@H](F)C5)nc3c2F)n1 | 7.4 | > 1000 | 6 | 1030 | 2.2 | –
10 | Nc1cc2ccccc2c(-c2c(Cl)cc3c(N4C[C@H]5CC[C@@H](C4)N5)nc(OC[C@@]45CCCN4C[C@H](F)C5)nc3c2F)n1 | 4.3 | > 1000 | 12.8 | 2970 | 0.8 | –
11 | Cc1cc(N)nc(-c2c(Cl)cc3c(N4C[C@H]5CC[C@@H](C4)N5)nc(OCC45CCCN4CCC5)nc3c2F)c1C(F)(F)F | 10.9 | 214 | 2.1 | 928 | 4.6 | –
12 | N#Cc1c(N)sc2c(F)ccc(-c3cc4nc(OC[C@@]56CCCN5C[C@H](F)C6)nc(N5C[C@H]6CC[C@@H](C5)N6)c4cc3Cl)c12 | 16 | 11.6 | 1.5 | 42.9 | 9.4 | –
13 | Cc1cc(N)nc(-c2c(Cl)cc3c(N4C[C@H]5CC[C@@H](C4)N5)nc(OC[C@@H]4CCCN4C)nc3c2F)c1C(F)(F)F | 7.3 | > 1000 | 3.5 | 941 | 1.9 | Ratio IC50 (Homo sapiens): > 286
14 | Cc1cc(N)nc(-c2c(Cl)cc3c(N4C[C@H]5CC[C@@H](C4)N5)nc(OC[C@@]45CCCN4C[C@H](F)C5)nc3c2F)c1C(F)(F)F | 11.7 | 153 | 2.1 | 89.9 | 5.2 | –
